Assay results as given in ChEMBL document CHEMBL1828506, “New fluorine-containing hydrazones active against MDR-tuberculosis” (Eur J Med Chem, 2011).
Values after ≈ are worked out from the molar mass of the structure shown.

Tests used:
[1] = Selectivity index, ratio of IC50 for human HepG2 cells to MIC for multidrug-resistant Mycobacterium tuberculosis A8 241; assay type: functional
[2] = test system: Mycobacterium tuberculosis; test: Antimycobacterial activity against multidrug-resistant Mycobacterium tuberculosis A8 241 after 28 days by colony forming unit determination; assay type: functional; details: A8 241, 672 h
Summary of the method: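 Compounds added to Sula liquid medium as DMSO solutions (DMSO at most 2%), incubated at 37 °C for 28 days. MIC is the lowest concentration giving visible growth inhibition. Activity was confirmed by CFU counts after subculture onto drug-free Löwenstein-Jensen solid medium.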

Question: For `O=C(N/N=C/Nc1ccc(C(=O)O)c(O)c1)c1cccc(F)c1`, which “Selectivity Index” value [1] is on record?
Answer: 592.64

Question: And the MIC [2]?
Answer: 0.5 µg/mL (≈ 1.58 µM)

Question: For `CCn1cc(C(=O)O)c(=O)c2cc(F)c(N3CCN(/C=N/NC(=O)c4ccc(C(F)(F)F)cc4)CC3)cc21`, which “Selectivity Index” value [1] is on record?
Answer: 3.98

Question: And the MIC [2]?
Answer: 5 µg/mL (≈ 9.37 µM)

Question: Which MIC [2] does the source give for `O=C(N/N=C/Nc1ccc(C(=O)O)c(O)c1)c1ccc(C(F)(F)F)cc1` here?
Answer: 0.5 µg/mL (≈ 1.36 µM)

Question: Which results are given for `CCn1cc(C(=O)O)c(=O)c2cc(F)c(N3CCNCC3)cc21` [NORFLOXACIN]?
Answer: Selectivity Index [1]: 15.87; MIC [2]: 10 µg/mL (≈ 31.3 µM)

Question: For `O=C(N/N=C/N1CCN(c2cc3c(cc2F)c(=O)c(C(=O)O)cn3C2CC2)CC1)c1cccc(C(F)(F)F)c1`, which “Selectivity Index” value [1] is on record?
Answer: 351.15

Question: What about the MIC [2] of the same compound?
Answer: 0.5 µg/mL (≈ 0.917 µM)

Question: For `NNC(=O)c1ccncc1` [ISONIAZID], which MIC [2] is on record?
Answer: 1 µg/mL (≈ 7.29 µM)

Question: Which results are given for `O=C(N/N=C/N1CCN(c2cc3c(cc2F)c(=O)c(C(=O)O)cn3C2CC2)CC1)c1cccc(F)c1`?
Answer: Selectivity Index [1]: 804.76; MIC [2]: 0.5 µg/mL (≈ 1.01 µM)

Question: For `O=C(N/N=C/Nc1ccc(C(=O)O)c(O)c1)c1ccc(F)cc1`, which MIC [2] is on record?
Answer: 0.5 µg/mL (≈ 1.58 µM)

Question: Which “Selectivity Index” value [1] does the source give for `O=C(O)c1ccc(N/C=N/NC(=O)c2ccccc2F)cc1O` here?
Answer: 767.77

Question: And the MIC [2]?
Answer: 0.5 µg/mL (≈ 1.58 µM)

Question: What does the source list for `CCn1cc(C(=O)O)c(=O)c2cc(F)c(N3CCN(/C=N/NC(=O)c4cccc(F)c4)CC3)cc21`?
Answer: Selectivity Index [1]: 38; MIC [2]: 5 µg/mL (≈ 10.3 µM)

Question: What does the source list for `O=C(N/N=C/N1CCN(c2cc3c(cc2F)c(=O)c(C(=O)O)cn3C2CC2)CC1)c1ccc(C(F)(F)F)cc1`?
Answer: Selectivity Index [1]: 378.41; MIC [2]: 0.5 µg/mL (≈ 0.917 µM)

Question: Which MIC [2] does the source give for `O=C(N/N=C/Nc1ccc(C(=O)O)c(O)c1)c1cccc(C(F)(F)F)c1` here?
Answer: 0.5 µg/mL (≈ 1.36 µM)

Question: With `Nc1ccc(C(=O)O)c(O)c1` [AMINOSALICYLIC ACID] as the compound, how does the MIC [2] read?
Answer: 0.25 µg/mL (≈ 1.63 µM)

Question: For `O=C(N/N=C/N1CCN(c2cc3c(cc2F)c(=O)c(C(=O)O)cn3C2CC2)CC1)c1ccc(F)cc1`, which “Selectivity Index” value [1] is on record?
Answer: 1268.58

Question: What about the MIC [2] of the same compound?
Answer: 0.5 µg/mL (≈ 1.01 µM)

Question: With `O=C(O)c1cn(C2CC2)c2cc(N3CCNCC3)c(F)cc2c1=O` [CIPROFLOXACIN] as the compound, how does the “Selectivity Index” value [1] read?
Answer: 110.37

Question: What about the MIC [2] of the same compound?
Answer: 1.5 µg/mL (≈ 4.53 µM)
